Activity calls are given as the source filed them. The rule behind the calls is not given here.
Legend:
[1] = biological target: T1, Fatty-acid amide hydrolase 1 (Rattus norvegicus) (UniProt P97612); assay: Ratio of Kinact to Ki for histidine6-tagged rat FAAH
T1 sequence (whole entry): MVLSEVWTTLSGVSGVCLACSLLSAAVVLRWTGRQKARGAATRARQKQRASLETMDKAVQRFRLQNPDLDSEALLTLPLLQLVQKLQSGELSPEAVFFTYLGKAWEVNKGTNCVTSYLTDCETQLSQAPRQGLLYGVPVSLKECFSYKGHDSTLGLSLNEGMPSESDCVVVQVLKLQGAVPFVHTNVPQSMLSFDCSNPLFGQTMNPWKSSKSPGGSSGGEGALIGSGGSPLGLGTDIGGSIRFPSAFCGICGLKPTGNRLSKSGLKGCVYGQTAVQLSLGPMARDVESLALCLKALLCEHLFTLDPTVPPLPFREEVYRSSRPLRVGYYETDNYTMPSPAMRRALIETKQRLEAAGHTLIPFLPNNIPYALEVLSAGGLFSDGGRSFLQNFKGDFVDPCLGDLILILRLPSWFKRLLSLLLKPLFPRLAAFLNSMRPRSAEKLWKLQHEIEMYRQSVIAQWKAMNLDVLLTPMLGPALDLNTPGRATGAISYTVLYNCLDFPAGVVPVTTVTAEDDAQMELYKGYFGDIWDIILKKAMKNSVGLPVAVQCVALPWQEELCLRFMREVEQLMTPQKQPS
Summary of the method: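 Rat FAAH construct: aa 30–579, N-terminal transmembrane-deleted, N-terminal His6 tag, E. coli-expressed and purified to >95% purity. Activity read by a GDH-coupled enzyme assay in 384-well plates. Second-order kinact/Ki was derived from the linear slope of kobs versus [I], correcting with (1+[S]/Km).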

[2] = biological target: T2, Fatty-acid amide hydrolase 1 (Homo sapiens) (UniProt O00519); assay: Ratio of Kinact to Ki for histidine6-tagged human FAAH
T2 sequence (whole entry): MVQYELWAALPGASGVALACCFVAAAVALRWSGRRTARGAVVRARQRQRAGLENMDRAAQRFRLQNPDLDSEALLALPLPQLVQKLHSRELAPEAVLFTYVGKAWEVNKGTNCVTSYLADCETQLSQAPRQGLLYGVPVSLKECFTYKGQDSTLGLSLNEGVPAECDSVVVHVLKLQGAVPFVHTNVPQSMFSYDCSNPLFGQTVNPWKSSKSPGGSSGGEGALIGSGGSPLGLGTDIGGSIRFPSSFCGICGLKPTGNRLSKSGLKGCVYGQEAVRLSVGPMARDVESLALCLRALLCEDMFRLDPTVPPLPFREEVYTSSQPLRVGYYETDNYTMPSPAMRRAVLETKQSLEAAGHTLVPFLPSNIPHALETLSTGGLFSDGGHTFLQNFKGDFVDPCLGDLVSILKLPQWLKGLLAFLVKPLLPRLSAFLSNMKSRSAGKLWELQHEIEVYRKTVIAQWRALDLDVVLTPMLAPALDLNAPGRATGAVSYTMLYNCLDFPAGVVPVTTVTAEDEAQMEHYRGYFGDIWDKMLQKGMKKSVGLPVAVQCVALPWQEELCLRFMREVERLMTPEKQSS
Summary of the method: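 Human FAAH construct: aa 32–579, N-terminal transmembrane-deleted, N-terminal His6 tag, expressed in E. coli and purified to >95% by SDS–PAGE. Potency measured as kinact/Ki in a GDH-coupled FAAH assay in 384-well format. kobs was plotted against [I]; kinact/Ki came from the slope kinact/[Ki(1+[S]/Km)].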

[3] = biological target: T2, Fatty-acid amide hydrolase 1 (Homo sapiens); assay: Inhibition of histidine6-tagged FAAH from human heart proteomes at 10 to 100 uM
Summary of the method: (§1)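 Competitive activity-based protein profiling with FP probe labeling of serine hydrolases. Proteomes used: soluble mouse liver, mouse kidney, human liver and human heart, plus human brain membrane. Compounds tested at 100 μM, reference at 10 and 100 μM. Inhibited bands were read by gel; FAAH and off-target labeling were judged by band loss.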

[4] = biological target: T3, Fatty-acid amide hydrolase 1 (Mus musculus) (UniProt O08914); assay: Inhibition of histidine6-tagged FAAH from mouse liver proteomes at 10 to 100 uM; summary of the method: as §1
T3 sequence (whole entry): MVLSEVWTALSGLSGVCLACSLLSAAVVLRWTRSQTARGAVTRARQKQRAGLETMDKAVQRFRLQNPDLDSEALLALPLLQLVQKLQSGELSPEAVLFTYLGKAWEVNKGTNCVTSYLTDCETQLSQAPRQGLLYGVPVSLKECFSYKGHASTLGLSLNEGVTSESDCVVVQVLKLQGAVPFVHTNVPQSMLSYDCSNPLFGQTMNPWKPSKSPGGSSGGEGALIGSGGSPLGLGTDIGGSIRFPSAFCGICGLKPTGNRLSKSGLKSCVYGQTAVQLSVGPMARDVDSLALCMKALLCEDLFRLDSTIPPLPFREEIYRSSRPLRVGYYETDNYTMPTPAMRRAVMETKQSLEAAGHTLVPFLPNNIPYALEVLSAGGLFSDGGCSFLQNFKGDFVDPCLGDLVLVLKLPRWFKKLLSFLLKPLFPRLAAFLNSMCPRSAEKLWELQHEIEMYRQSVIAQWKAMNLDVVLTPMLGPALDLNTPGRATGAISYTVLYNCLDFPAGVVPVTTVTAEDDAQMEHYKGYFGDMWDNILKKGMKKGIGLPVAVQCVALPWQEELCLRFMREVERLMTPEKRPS

[5] = biological target: T2, Fatty-acid amide hydrolase 1 (Homo sapiens); assay: Inhibition of histidine6-tagged FAAH from human brain proteomes at 10 to 100 uM; summary of the method: as §1
[6] = biological target: T3, Fatty-acid amide hydrolase 1 (Mus musculus); assay: Inhibition of histidine6-tagged FAAH from mouse kidney proteomes at 10 to 100 uM; format: tissue-based; summary of the method: as §1
[7] = biological target: T2, Fatty-acid amide hydrolase 1 (Homo sapiens); assay: Inhibition of histidine6-tagged FAAH from human liver proteomes at 10 to 100 uM; summary of the method: as §1

Compound | Ratio [1] [M⁻¹ s⁻¹] | Ratio [2] [M⁻¹ s⁻¹] | also measured
Cc1c(C(C)C2CCN(C(=O)Nc3cccnc3)CC2)sc2ccccc12 (racemic) | 48 | 114 | 
CCN(CC)c1ccc(NC(=O)N2CCN(Cc3sc4ccccc4c3C)CC2)cn1 | 1430 | 1560 | 
Cc1ccc(NC(=O)N2CCN(Cc3sc4ccccc4c3Cl)CC2)cn1 | 133 | 900 | 
Cc1noc(NC(=O)N2CCN(Cc3sc4ccccc4c3C)CC2)c1C | 1430 | 1560 | 
C=C(c1sc2ccccc2c1C)C1CCN(C(=O)Nc2cccnc2)CC1 | 991 | 5440 | 
Cc1c(CN2CCN(C(=O)Nc3ccccn3)CC2)sc2ccccc12 | 635 | 1000 | 
Cc1cnc(NC(=O)N2CCN(Cc3sc4ccccc4c3C)CC2)s1 | < 10 | < 10 | 
Cc1c(CN2CCN(C(=O)Nc3ccc(N)nc3)CC2)sc2ccccc12 | 762 | 1920 | 
NC(=O)c1cccc(-c2cccc(OC(=O)NC3CCCCC3)c2)c1 |  |  | inhibition [3]: Active; inhibition [4]: Active; inhibition [5]: Active; inhibition [6]: Active; inhibition [7]: Active
Cc1c(CN2CCN(C(=O)Nc3ccc(-c4ccccc4)nc3)CC2)sc2ccccc12 | 1220 | < 10 | 
Cc1ccc(NC(=O)N2CCN(Cc3sc4ccccc4c3C)CC2)cn1 | 390 | 44 | inhibition [3]: Active; inhibition [4]: Active; inhibition [5]: Active; inhibition [6]: Active; inhibition [7]: Active
Cc1c(CN2CCN(C(=O)Nc3ccc(Br)nc3)CC2)sc2ccccc12 | 157 | 70 | 
Cc1c(CC2CCN(C(=O)Nc3cccnc3)CC2)sc2cccc(F)c12 | 1550 | 4150 | 
CNC(=O)CNC(=O)N1CCN(Cc2sc3ccccc3c2C)CC1 | < 10 | < 10 | 
CCc1c(CC2CCN(C(=O)Nc3cccnc3)CC2)sc2ccc(F)cc12 | 1140 | 2290 | 
Cc1c(C(C)C2CCN(C(=O)Nc3cccnc3)CC2)sc2ccccc12 (stereo in doubt; 17-E2) | 110 | 617 | 
Cc1c(CN2CCN(C(=O)Nc3ccc(C(F)(F)F)nc3)CC2)sc2ccccc12 | < 10 | 42 | 
CCOc1ccc2c(C)c(CN3CCN(C(=O)Nc4cccnc4)CC3)sc2c1 | < 10 | 14 | 
O=C(Nc1cccnc1)N1CCN(Cc2cc3ccccc3s2)CC1 | 174 | 695 | 
Cc1c(CN2CCN(C(=O)Nc3cccnn3)CC2)sc2ccccc12 | 191 | 924 | 
COc1ccc2sc(CN3CCN(C(=O)Nc4cccnc4)CC3)c(C)c2c1 | 500 | 1380 | 
Cc1ccc2sc(CN3CCN(C(=O)Nc4ccc(C)nc4)CC3)c(C)c2c1 | 183 | 1170 | 
Cc1c(CN2CCN(C(=O)Nc3cccnc3)CC2)sc2ccccc12 | 1080 | 2400 | 
Cc1c(CN2CCN(C(=O)Nc3cccnc3)CC2)sc2ccc(C(F)(F)F)cc12 | 219 | 1390 | 
Cc1c(CN2CCN(C(=O)NCc3ccccc3)CC2)sc2ccccc12 | < 10 | < 10 | 
Cc1ccc2sc(CN3CCN(C(=O)Nc4cccnc4)CC3)c(C)c2c1 | 557 | 2640 | 
